According to ChEMBL document CHEMBL3804761, “Synthesis of a stable and orally bioavailable englerin analogue” (Bioorg Med Chem Lett, 2016):

Assays:
Type in all cases: functional
[1] = test system: KM12; test: Growth inhibition of human KM12 cells incubated for 48 hrs by sulforhodamine B assay; settings: KM12, 48 h; for TGI: read-out: pTGI (converted)
How it was run: (§1)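 NCI 60-cell-line panel, standard protocol. Cells exposed to compound for two days, growth read by sulforhodamine B staining. Tested at five 10-fold dilutions, top concentration 100 µM, to give dose-response curves.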

[2] = test system: NCI-H23; test: Growth inhibition of human NCI-H23 cells assessed as cell growth at 10 uM incubated for 48 hrs by sulforhodamine B assay relative to control; settings: NCI-H23, 48 h, read-out: Activity
How it was run: (§2)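 Run in the standard NCI 60-cell-line screen. Cells were exposed to drug for two days, and the read-out was sulforhodamine B staining. Compound was tested at a single final concentration of 10 µM in every line, and results are reported as growth percent.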

[3] = test system: NCI-H322M; test: Growth inhibition of human NCI-H322M cells incubated for 48 hrs by sulforhodamine B assay; settings: for TGI: read-out: pTGI (converted); how it was run: as §1
[4] = test system: CCRF-CEM; test: Growth inhibition of human CCRF-CEM cells incubated for 48 hrs by sulforhodamine B assay; settings: for CC50: read-out: pLC50 (the source's name) (converted); for TGI: read-out: pTGI (converted); how it was run: as §1
[5] = test system: K562; test: Growth inhibition of human K562 cells incubated for 48 hrs by sulforhodamine B assay; settings: K562, 48 h; how it was run: as §1
[6] = test system: SK-MEL-5; test: Growth inhibition of human SK-MEL-5 cells incubated for 48 hrs by sulforhodamine B assay; settings: SK-MEL-5, 48 h; for TGI: read-out: pTGI (converted); how it was run: as §1
[7] = Growth inhibition of human RPMI8226 cells incubated for 48 hrs by sulforhodamine B assay; settings: RPMI-8226, 48 h; for CC50: read-out: pLC50 (the source's name) (converted); for TGI: read-out: pTGI (converted); how it was run: as §1
[8] = Growth inhibition of human Caki1 cells incubated for 48 hrs by sulforhodamine B assay; settings: CAKI-1, 48 h; for TGI: read-out: pTGI (converted); how it was run: as §1
[9] = Growth inhibition of human UACC257 cells assessed as cell growth at 10 uM incubated for 48 hrs by sulforhodamine B assay relative to control; settings: UACC-257, 48 h, read-out: Activity
How it was run: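 NCI 60-cell line standard protocol, one-dose screen: single final concentration 10 µM, 2-day drug exposure, sulforhodamine B (SRB) endpoint; read-out is growth percent relative to untreated control.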

[10] = test system: NCI-H460; test: Growth inhibition of human NCI-H460 cells incubated for 48 hrs by sulforhodamine B assay; settings: NCI-H460, 48 h; for CC50: read-out: pLC50 (the source's name) (converted); for TGI: read-out: pTGI (converted); how it was run: as §1
[11] = Growth inhibition of human UACC62 cells incubated for 48 hrs by sulforhodamine B assay; settings: UACC-62, 48 h; for TGI: read-out: pTGI (converted)
How it was run: (§3)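 Tested in the standard NCI 60-cell-line protocol with two-day drug exposure and a sulforhodamine B endpoint. Compounds were first screened at a single final concentration of 10 µM, reported as growth percent. They were then run as five 10-fold dilutions starting from a high concentration of 100 µM to give dose-response curves.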

[12] = Growth inhibition of human OVCAR4 cells incubated for 48 hrs by sulforhodamine B assay; settings: OVCAR-4, 48 h; for TGI: read-out: pTGI (converted); how it was run: as §1
[13] = Growth inhibition of human TK10 cells incubated for 48 hrs by sulforhodamine B assay; settings: TK-10, 48 h; for CC50: read-out: pLC50 (the source's name) (converted); for TGI: read-out: pTGI (converted); how it was run: as §3
[14] = test system: ACHN; test: Growth inhibition of human ACHN cells assessed as cell growth at 10 uM incubated for 48 hrs by sulforhodamine B assay relative to control; settings: read-out: Activity; how it was run: as §2
[15] = test system: SR; test: Growth inhibition of human SR cells incubated for 48 hrs by sulforhodamine B assay; settings: for TGI: read-out: pTGI (converted); how it was run: as §3
[16] = Growth inhibition of human BT549 cells incubated for 48 hrs by sulforhodamine B assay; settings: BT-549, 48 h; for CC50: read-out: pLC50 (the source's name) (converted); for TGI: read-out: pTGI (converted); how it was run: as §1
[17] = Growth inhibition of human SNB75 cells assessed as cell growth at 10 uM incubated for 48 hrs by sulforhodamine B assay relative to control; settings: SNB-75, 48 h, read-out: Activity; how it was run: as §2
[18] = Growth inhibition of human SF268 cells incubated for 48 hrs by sulforhodamine B assay; settings: SF-268, 48 h; for TGI: read-out: pTGI (converted); how it was run: as §1
[19] = test system: NCI-H322M; test: Growth inhibition of human NCI-H322M cells assessed as cell growth at 10 uM incubated for 48 hrs by sulforhodamine B assay relative to control; settings: read-out: Activity; how it was run: as §2
[20] = Growth inhibition of human MOLT4 cells assessed as cell growth at 10 uM incubated for 48 hrs by sulforhodamine B assay relative to control; settings: MOLT-4, 48 h, read-out: Activity; how it was run: as §2
[21] = test system: Malme-3M; test: Growth inhibition of human MALME-3M cells incubated for 48 hrs by sulforhodamine B assay; settings: for TGI: read-out: pTGI (converted); how it was run: as §1
[22] = test system: A498; test: Growth inhibition of human A498 cells assessed as cell growth at 10 uM incubated for 48 hrs by sulforhodamine B assay relative to control; settings: A498, 48 h, read-out: Activity
[23] = Growth inhibition of human SW620 cells assessed as cell growth at 10 uM incubated for 48 hrs by sulforhodamine B assay relative to control; settings: SW-620, 48 h, read-out: Activity; how it was run: as §2
[24] = Growth inhibition of human HOP62 cells assessed as cell growth at 10 uM incubated for 48 hrs by sulforhodamine B assay relative to control; settings: HOP-62, 48 h, read-out: Activity; how it was run: as §2
[25] = test system: CCRF-CEM; test: Growth inhibition of human CCRF-CEM cells assessed as cell growth at 10 uM incubated for 48 hrs by sulforhodamine B assay relative to control; settings: read-out: Activity
How it was run: (§4)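 Single-dose screen in the NCI 60-cell-line panel at one final concentration of 10 µM. Two-day drug exposure with a sulforhodamine B endpoint. Values are growth percent for each cell line.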

[26] = Growth inhibition of human HL-60(TB) cells assessed as cell growth at 10 uM incubated for 48 hrs by sulforhodamine B assay relative to control; settings: HL-60, 48 h, read-out: Activity; how it was run: as §4
[27] = Growth inhibition of human RXF393 cells incubated for 48 hrs by sulforhodamine B assay; settings: RXF 393, 48 h
How it was run: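 Run in the NCI 60-cell-line protocol, with 2-day drug exposure and sulforhodamine B read-out. Dose-response testing used five 10-fold dilutions starting from a high concentration of 100 µM.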

[28] = read-out: pLC50 (the source's name) (converted)

Work on `C/C(=C\C(=O)O[C@H]1[C@@H]2[C@H](C)CC[C@H]2[C@]2(C)O[C@@]1(C(C)C)C[C@H]2NC(=O)CO)c1ccccc1` yielded a GI50 [1] of 33.9 µM, an LC50 [1] of over 100 µM and a TGI [1] of over 100 µM. The growth at 10 µM [2] was 97.7%, the GI50 [3] was over 100 µM and the LC50 [3] was over 100 µM. It also gave a TGI [3] of over 100 µM, a GI50 [4] of 25.1 µM and a CC50 [4] of over 100 µM. For the same molecule, the TGI [4] was 77.6 µM, the GI50 [5] was 31.6 µM and the CC50 [5, 28] was over 100 µM. For the same molecule, the TGI ([5]; read-out: pTGI (converted)) was over 100 µM, the GI50 [6] was 19.5 µM and the LC50 [6] was 95.5 µM. The TGI [6] was 43.7 µM, the GI50 [7] was 19.5 µM and the CC50 [7] was over 100 µM. It also gave a TGI [7] of 56.2 µM, a GI50 [8] of 40.7 µM and an LC50 [8] of over 100 µM. For the same molecule, the TGI [8] was over 100 µM, the growth at 10 µM [9] was 92.4% and the GI50 [10] was 38 µM. For the same molecule, the CC50 [10] was over 100 µM, the TGI [10] was over 100 µM and the GI50 [11] was 35.5 µM. For the same molecule, the LC50 (lethal concentration, 50% net cell kill) [11] was over 100 µM, the TGI [11] was over 100 µM and the GI50 [12] was 35.5 µM. For the same molecule, the LC50 (concentration killing 50% of cells) [12] was over 100 µM, the TGI [12] was over 100 µM and the GI50 [13] was 83.2 µM. For the same molecule, the CC50 [13] was over 100 µM, the TGI [13] was over 100 µM and the growth at 10 µM [14] was 27.9%. It also gave a GI50 [15] of 26.3 µM, an LC50 [15] of over 100 µM and a TGI [15] of 74.1 µM. The GI50 [16] was 22.4 µM, the CC50 [16] was over 100 µM and the TGI [16] was 69.2 µM. The growth at 10 µM [17] was 102%, the GI50 [18] was 26.9 µM and the LC50 (lethal concentration, 50% net cell kill) [18] was over 100 µM. The TGI [18] was over 100 µM, the growth at 10 µM [19] was 105% and the growth at 10 µM [20] was 125%. For the same molecule, the GI50 [21] was 26.3 µM, the LC50 [21] was over 100 µM and the TGI [21] was over 100 µM. It also gave a growth at 10 µM [22] of -24.6%, a growth at 10 µM [23] of 103% and a growth at 10 µM [24] of 97.6%. The growth at 10 µM [25] was 94.1%.

`CC(C)[C@@]12C[C@@H](NC(=O)CO)[C@@](C)(O1)[C@@H]1CC[C@@H](C)[C@H]1[C@@H]2OC(=O)/C=C/c1ccccc1` showed a GI50 [1] of 20 µM, an LC50 [1] of over 50.1 µM and a TGI [1] of over 50.1 µM. The growth at 10 µM [2] was 81.9%, the GI50 [3] was over 50.1 µM and the LC50 [3] was over 50.1 µM. The TGI [3] was over 50.1 µM, the GI50 [4] was 14.1 µM and the CC50 [4] was over 50.1 µM. For the same molecule, the TGI [4] was over 50.1 µM, the growth at 10 µM [26] was 91.7% and the GI50 [6] was 12.9 µM. It also gave an LC50 [6] of over 50.1 µM, a TGI [6] of 42.7 µM and a GI50 [7] of 11.5 µM. It also gave a CC50 [7] of over 50.1 µM, a TGI [7] of 42.7 µM and a GI50 [8] of 9.55 µM. The LC50 [8] was over 50.1 µM, the TGI [8] was over 50.1 µM and the growth at 10 µM [9] was 104%. For the same molecule, the GI50 [10] was 17 µM, the CC50 [10] was over 50.1 µM and the TGI [10] was over 50.1 µM. For the same molecule, the GI50 [11] was 15.1 µM, the LC50 (lethal concentration, 50% net cell kill) [11] was over 50.1 µM and the TGI [11] was over 50.1 µM. The GI50 [12] was 17.8 µM, the LC50 (concentration killing 50% of cells) [12] was over 50.1 µM and the TGI [12] was over 50.1 µM. It also gave a GI50 [13] of 28.8 µM, a CC50 [13] of over 50.1 µM and a TGI [13] of over 50.1 µM. The growth at 10 µM [14] was 8.01%, the GI50 [15] was 13.5 µM and the LC50 [15] was over 50.1 µM. For the same molecule, the TGI [15] was 37.2 µM, the GI50 [16] was 6.92 µM and the CC50 [16] was over 50.1 µM. For the same molecule, the TGI [16] was 25.1 µM, the growth at 10 µM [17] was 59.6% and the GI50 [18] was 14.8 µM. It also gave an LC50 (lethal concentration, 50% net cell kill) [18] of over 50.1 µM, a TGI [18] of over 50.1 µM and a growth at 10 µM [19] of 77.8%. It also gave a growth at 10 µM [20] of 76%, a GI50 [21] of 20.9 µM and an LC50 [21] of over 50.1 µM. For the same molecule, the TGI [21] was over 50.1 µM, the growth at 10 µM [22] was -15.2% and the GI50 [27] was 2.09 µM. For the same molecule, the CC50 [27, 28] was over 50.1 µM, the TGI ([27]; read-out: pTGI (converted)) was 24.5 µM and the growth at 10 µM [23] was 109%. The growth at 10 µM [24] was 86.8% and the growth at 10 µM [25] was 99.8%.
